# Measured values collected from several papers.
# Compare with care: the assays were run in different laboratories.
# ABL1: Tyrosine-protein kinase ABL1 (ABL1, Homo sapiens, UniProt P00519)
# ABL1 T315I: Tyrosine-protein kinase ABL1 (ABL1, Homo sapiens, UniProt P00519, T315I)
# ABL1 F317I phosphorylated: Tyrosine-protein kinase ABL1, phosphorylated (ABL1, Homo sapiens, UniProt P00519, F317I)
# ABL1 Q252H phosphorylated: Tyrosine-protein kinase ABL1, phosphorylated (ABL1, Homo sapiens, UniProt P00519, Q252H)
# ABL1 F317L phosphorylated: Tyrosine-protein kinase ABL1, phosphorylated (ABL1, Homo sapiens, UniProt P00519, F317L)
# ABL1 E255K phosphorylated: Tyrosine-protein kinase ABL1, phosphorylated (ABL1, Homo sapiens, UniProt P00519, E255K)
# ABL1 T315I phosphorylated: Tyrosine-protein kinase ABL1, phosphorylated (ABL1, Homo sapiens, UniProt P00519, T315I)
# ABL1 H396P: Tyrosine-protein kinase ABL1 (ABL1, Homo sapiens, UniProt P00519, H396P)
Structure (SMILES),target,test,conditions,endpoint,result
CC(=O)Nc1c(C(C)=O)c(=O)n(C)c2nc(-c3ccc(Cl)cc3Cl)c(-c3ccc(Cl)cc3)cc12,"Tyrosine-protein kinase ABL1, non-phosphorylated (ABL1, Homo sapiens, UniProt P00519, F317I)","binding, competition with immobilised ligand",1 µM,remaining binding,77%
CC(C)c1ccc(NC(=O)c2cccs2)c(-c2nc3ccccc3[nH]c2=O)c1,ABL1,"enzyme activity, inhibitor",1 µM,activity vs control,115%
CNc1cccc2cc(C(=O)Nc3ccc(C(=O)O)cc3)c(=O)[nH]c12,ABL1 T315I,"enzyme activity, inhibitor",10 µM,inhibition,1.3%
CO[C@@H](C)c1c(Nc2ccc([C@H](N(C)C(=O)C3CCS(=O)(=O)CC3)C(F)(F)F)cc2)cnc2cc(Cl)nn12,ABL1 F317I phosphorylated,binding,1 µM,remaining binding,100%
O=C1Nc2ccc(Cl)cc2C1=Cc1cc(Cl)c(O)c(Cl)c1,ABL1,cell-free assay,0.5 µM,remaining signal,84%
Cc1ccc(C(=O)NCc2ccsc2)cc1C#Cc1cn(C(C)C)c2ncnc(N)c12,ABL1,"enzyme activity, inhibitor",1 µM,activity vs control,1%
COc1ccc(COc2ccc(Cc3cnc(N)nc3N)cc2OC)cc1,ABL1,cell-free assay,0.5 µM,remaining signal,102%
O=C(N1CCS(=O)(=O)CC1)N1C[C@H](c2ccc(OC(F)(F)F)cc2)C[C@H](c2nc(C3CC3)no2)C1,"Tyrosine-protein kinase ABL1, phosphorylated (ABL1, Homo sapiens, UniProt P00519, H396P)","cell-free assay, competition with immobilised ligand",1 µM,remaining binding,100%
Nc1ncnc2occ(-c3ccc(NC(=O)Nc4cc(C(F)(F)F)ccc4F)cc3)c12,"Tyrosine-protein kinase ABL1, non-phosphorylated (ABL1, Homo sapiens, UniProt P00519, T315I)","cell-free assay, inhibitor",20 µM,remaining signal,0%
COc1cnc(Nc2cccc(S(N)(=O)=O)c2)nc1N1CCN(c2ccccc2)C(=O)C1,ABL1 F317I phosphorylated,"binding, competition with immobilised ligand",1 µM,remaining binding,96%
COc1cc2c(N3CCN(C(=O)Nc4ccc(OC(C)C)cc4)CC3)ncnc2cc1OCCCN1CCCCC1,ABL1,cell-free assay,0.5 µM,remaining signal,104%
c1nc2c(Nc3ccc4c(c3)OCCO4)nc(Nc3ccc4c(c3)OCCO4)nc2[nH]1,"Tyrosine-protein kinase ABL1, phosphorylated (ABL1, Homo sapiens, UniProt P00519)","binding, competition with immobilised ligand",10 µM,binding vs control,1.2%
Nc1cnc(N2CCc3cc(S(=O)(=O)Nc4c(F)cc(Cl)cc4F)cc(N4CCCC4=O)c32)nc1,ABL1 Q252H phosphorylated,"cell-free assay, competition with immobilised ligand",1 µM,remaining binding,98%
Cc1cnc(Nc2ccc(C(=O)N3CCC(N4CCCC4)CC3)cc2)nc1-c1cc2ccccc2s1,ABL1 F317L phosphorylated,"binding, competition with immobilised ligand",1 µM,remaining binding,21%
COc1ncc2cc3ccccc3nc2c1C#N,ABL1 E255K phosphorylated,"cell-free assay, competition with immobilised ligand",5 µM,remaining binding,100%
C[S+]([O-])c1ccc(-c2nc(-c3ccncc3)c(-c3ccc(F)cc3)[nH]2)cc1 (stereo not drawn),ABL1,cell-free assay,0.5 µM,remaining signal,97%
COc1cc2nccc(Oc3ccc(NC(=O)Nc4ccc(F)cc4F)c(F)c3)c2cc1OC,ABL1,"thermal stability, DSF",10 µM,ΔTm,> 10 °C
CC(=O)c1c(NS(C)(=O)=O)c2cc(-c3ccc(Cl)cc3)c(-c3ccc(Cl)cc3Cl)nc2n(C)c1=O,ABL1 T315I phosphorylated,"cell-free assay, competition with immobilised ligand",1 µM,remaining binding,93%
O=C(Nc1c[nH]nc1C(=O)NC1CCNCC1)c1cc(F)cc(F)c1,ABL1 F317L phosphorylated,"binding, competition with immobilised ligand",1 µM,remaining binding,100%
COc1cc2ncnc(Nc3ccc(Oc4ccccc4)c(C)c3C)c2cc1OC,"Tyrosine-protein kinase ABL1 (ABL1, Homo sapiens, UniProt P00519, E255K)","enzyme activity, inhibitor",1 µM,inhibition,5%
CC(=O)N1CCC(c2ccc(C(=O)NC(=N)N)cc2C(F)(F)F)CC1,ABL1 F317I phosphorylated,binding,1 µM,remaining binding,96%
CCOC(=O)c1c(C)[nH]c(/C=C2\C(=O)Nc3ccccc32)c1C,ABL1,cell-free assay,0.5 µM,remaining signal,95.4%
CCN1CCN(Cc2ccc(C(=O)Nc3ccc(C)c(Oc4ccc5c(c4)CC(=O)N5)c3)cc2C(F)(F)F)CC1,"Tyrosine-protein kinase ABL1, non-phosphorylated (ABL1, Homo sapiens, UniProt P00519)","binding, competition with immobilised ligand",1 µM,remaining binding,2.1%
Cc1cc(NC(=O)c2cccc3cc(-c4cccc5[nH]nc(N)c45)ccc23)ccc1F,"Tyrosine-protein kinase ABL1 (ABL1, Homo sapiens, UniProt P00519, M351T)","enzyme activity, inhibitor",0.1 µM,activity vs control,89%
Cc1cnc(NC2CCOCC2)nc1-n1cnc(C(=O)NC(CN)c2cc(F)cc(Cl)c2)c1 (stereo not drawn),ABL1 H396P,"enzyme activity, inhibitor, radiometric",1 µM,remaining activity,108%
N[C@@H]1CCN(c2nccc(-c3cnn4ncccc34)n2)C1,"Tyrosine-protein kinase ABL1 (ABL1, Homo sapiens, UniProt P00519, F317L)",binding,1 µM,remaining binding,100%
O=C(c1ccc(Nc2ncc(Cl)c(-c3ccc(Cl)s3)n2)cc1)N1CCC(N2CCCC2)CC1,ABL1 Q252H phosphorylated,"binding, competition with immobilised ligand",1 µM,remaining binding,4.2%
Cc1ccc(NC(=O)c2ccc(C)c(C(F)(F)F)c2)cc1C#Cc1nn(C2CCC(O)CC2)c2ncnc(N)c12 (stereo not drawn),"Tyrosine-protein kinase ABL1 (ABL1, Homo sapiens, UniProt P00519, Y253F)",cell-free assay,10 µM,remaining signal,0%
COc1cc2ncnc(Nc3ccc(Oc4ccccc4)cc3C)c2cc1OC,ABL1,"enzyme activity, inhibitor",1 µM,inhibition,13%
Cc1cc(C)c(-n2ccn3nc(-c4cccnc4)cc23)cc1NC(=O)c1cc(C#N)cc(S(F)(F)(F)(F)F)c1,ABL1 F317L phosphorylated,"cell-free assay, competition with immobilised ligand",0.1 µM,remaining binding,63.3%
O=C(c1ccc(Nc2nccc(-c3cc4ccccc4s3)n2)cc1)N1CCC(N2CCCC2)CC1,ABL1 T315I phosphorylated,"binding, competition with immobilised ligand",1 µM,remaining binding,14%
COc1cc(-c2cc(-c3ccc(N4CCNCC4)cc3)cnc2N)cc(OC)c1OC,ABL1 T315I,"enzyme activity, inhibitor",0.1 µM,inhibition,13%
CCCOc1ccc(OC)c(F)c1C(=O)c1ccc(C(=O)N[C@@H]2CNC[C@H]2NC(=O)c2ccc3[nH]ncc3c2)cc1,ABL1 H396P,"enzyme activity, inhibitor",10 µM,remaining activity,107%
CN(CCCC(F)(F)F)c1nccc(-c2cnn3ncccc23)n1,"Tyrosine-protein kinase ABL1 (ABL1, Homo sapiens, UniProt P00519, F317I)",binding,1 µM,remaining binding,100%
O=C(O)[C@@H]1[C@@H](Cn2nnc3ccccc3c2=O)CC[C@H]1C(=O)c1ccc(OCCC2CCOCC2)cc1,ABL1 E255K phosphorylated,"binding, competition with immobilised ligand",1 µM,remaining binding,84%
c1cncc(-c2cccc(Nc3nccc(NC4CCCCC4)n3)c2)c1,ABL1 F317I phosphorylated,"binding, competition with immobilised ligand",10 µM,remaining binding,100%
